Measurements from publication PMC12462367 (RSC Advances, 2025).
In brackets after ≈: the same amount, converted by molar mass.

Assays:
S. aureus LN38 = assay: MIC, broth microdilution; format: cell-based, Staphylococcus aureus
Summary of the method: (§1)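 Broth microdilution per CLSI. Strains were grown in Mueller–Hinton broth on a shaker at 37 °C for about 5 h, then diluted to ~10^5 CFU mL−1. Test compound was serially diluted (0.05–256 μg mL−1), and plates were incubated at 37 °C for 18 h. MIC is the lowest concentration with no visible growth. Run in triplicate.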

B. cereus CMCC63303 = assay: MIC, broth microdilution; format: cell-based
Summary of the method: as §1

S. aureus ATCC 29213 [1] = assay: MIC, broth microdilution; format: cell-based; conditions: Staphylococcus aureus, ATCC29213, read-out: Minimum inhibitory concentration (MIC), S. aureus ATCC 29213
Summary of the method: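 Broth microdilution following CLSI guidelines. Strain grown in Mueller–Hinton broth with shaking at 37 °C for about 5 h, then diluted to ~10^5 CFU mL−1 in wells. Test compound serially diluted over 0.05–256 μg mL−1, and plates incubated 37 °C for 18 h. MIC taken as the lowest concentration with no visible growth. Run in triplicate.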

S. aureus MRSA2 = assay: MIC, broth microdilution; format: cell-based, Staphylococcus aureus; conditions: for MIC: Staphylococcus aureus, MRSA2, read-out: Minimum inhibitory concentration (MIC), S. aureus MRSA2
Summary of the method: as §1

[2] = tested on: L. monocytogenes CICC21662; assay: MIC, broth microdilution; format: cell-based
Summary of the method: as §1

B. subtilis ATCC6633 = assay: MIC, broth microdilution; format: cell-based
Summary of the method: as §1

E. faecalis ATCC29212 = assay: MIC, broth microdilution; format: cell-based
Summary of the method: as §1

[3] = tested on: TNF-α in LPS-stimulated RAW 264.7 macrophages; assay: TNF-α release, LPS-stimulated macrophages; format: cell-based
S. aureus MRSA2 biofilm = assay: Biofilm formation inhibition; format: cell-based, Staphylococcus aureus; conditions: 64 μg mL^−1 (8 × MIC)
Summary of the method: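 S. aureus MRSA2 was diluted 1:100 in TSB with 1% (w/v) glucose and incubated with test compound (256–2 μg mL−1) for 24 h at 37 °C; DMSO-matched controls. Wells were rinsed with PBS three times, air-dried, stained with 0.1% crystal violet for 15 min, destained with 95% ethanol and read at 595 nm. Inhibition % = (ODcontrol − ODsample)/ODcontrol × 100. Triplicate.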

Cytotoxicity assay [4] = format: cell-based; conditions: human, HK-2 cells
[5] = tested on: NO in LPS-stimulated RAW 264.7 macrophages; assay: Nitric oxide production, LPS-stimulated macrophages; format: cell-based; conditions: 128 μg mL^−1
Summary of the method: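 Murine RAW 264.7 macrophages (5 × 10^4 per well, DMEM with 10% FBS) were allowed to adhere overnight. Cells were pretreated with test compound for 2 h, then exposed to LPS (e.g., 100 ng mL−1) for 24 h at 37 °C under 5% CO2. Nitric oxide in culture supernatants was measured with a commercial detection kit. Vehicle controls (e.g., 0.1% DMSO); ≥3 biological replicates.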

[6] = tested on: IL-1β in LPS-stimulated RAW 264.7 macrophages; assay: IL-1β production, LPS-stimulated macrophages; format: cell-based; conditions: Mus musculus, RAW264.7, read-out: inhibition of IL-1β production
Summary of the method: (§2)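 RAW 264.7 cells (5 × 10^4 per well) were allowed to adhere overnight in DMEM with 10% FBS. Cells were pretreated with test compound for 2 h, then stimulated with LPS (e.g., 100 ng mL−1) for 24 h at 37 °C, 5% CO2. IL-6 and IL-1β in culture supernatants were measured by ELISA. Vehicle controls (e.g., 0.1% DMSO); ≥3 biological replicates.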

[7] = Plasma protein binding, equilibrium dialysis; format: in vitro ADME; conditions: Sprague-Dawley, rat
Summary of the method: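 Equilibrium dialysis: bags holding 0.5 mL of blank Sprague–Dawley rat plasma were placed in 40 mL of PBS containing test compound at 30 μM. Incubation was 24 h at 37 °C with shaking at 100 rpm. Both compartments were assayed by HPLC. Binding % = (A − B)/A, where A is the total concentration inside the bag and B the free concentration in the dialysate. Nonspecific binding controls; triplicate.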

[8] = tested on: IL-6 in LPS-stimulated RAW 264.7 macrophages; assay: IL-6 secretion, LPS-stimulated macrophages; format: cell-based; conditions: Mus musculus, RAW264.7, read-out: inhibition of IL-6 secretion
Summary of the method: as §2

S. aureus ATCC 29213 [9] = assay: Time-killing kinetics; format: cell-based, Staphylococcus aureus
S. aureus ATCC 29213 [10] = assay: Protein leakage; format: cell-based, Staphylococcus aureus; conditions: increasing concentrations (1 ×, 4 ×, 16 × MIC); 4 h
Summary of the method: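 After centrifugation (12 000×g, 10 min, 4 °C) and 0.22 μm filtration, supernatant protein was determined by BCA assay at 562 nm. Vehicle controls; technical triplicates.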

S. aureus ATCC 29213 [11] = assay: Membrane permeability assay; format: cell-based, Staphylococcus aureus; conditions: 4 × MIC (32 μg mL^−1); 2 hours
[12] = tested on: S. aureus MRSA2 mature biofilm; assay: Mature biofilm eradication; format: cell-based, Staphylococcus aureus; conditions: 128 μg mL^−1 (16 × MIC), 24 hours treatment
Cytotoxicity assay [13] = format: cell-based; conditions: human, LO2 cells
S. aureus ATCC 29213 [14] = assay: Drug resistance study; format: cell-based, Staphylococcus aureus; conditions: sub-MIC passage 28 days
rabbit red blood cells = assay: Hemolysis assay; format: cell-based
Summary of the method: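 Test compound in PBS was mixed 1:1 with 4% defibrinated rabbit erythrocytes in PBS (final 2–256 μg mL−1) at 37 °C. Cells were pelleted (1000×g, 5 min) and supernatant absorbance read at 490 nm. Hemolysis % = (sample − PBS)/(Triton − PBS), with 1% Triton X-100 as positive and sterile PBS as negative reference. Triplicate.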

S. aureus ATCC 29213 [15] = assay: Membrane potential assay; format: cell-based, Staphylococcus aureus
Summary of the method: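 S. aureus ATCC 29213 was grown overnight, brought to log phase (OD600 = 0.4), pelleted and resuspended in PBS at 10^6–10^7 CFU mL−1. Cells were exposed to test compound or 10 μM CCCP (depolarization control) for 15 min at room temperature in the dark. DiOC2(3) (BacLight kit) was then added for 30 min under the same conditions; red/green fluorescence ratio recorded. Triplicate.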

S. aureus ATCC 29213 [16] = assay: DNA leakage; format: cell-based, Staphylococcus aureus; conditions: increasing concentrations (1 ×, 4 ×, 16 × MIC); 4 h
Summary of the method: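 Cells were pelleted (12 000×g, 10 min, 4 °C) and the supernatant passed through a 0.22 μm filter. Extracellular DNA was measured as A260 by microvolume spectrophotometry. Vehicle controls; technical triplicates.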

E. coli ATCC 25922 = assay: MIC, broth microdilution; format: cell-based, Escherichia coli; conditions: 16–24 h
Summary of the method: as §1

SMILES | activity against S. aureus LN38 (S. aureus LN38) | activity against B. cereus CMCC63303 (B. cereus CMCC63303) | MIC (S. aureus ATCC 29213 [1]) [µg/mL] | MIC (S. aureus MRSA2) [µg/mL] | activity against L. monocytogenes CICC21662 [2] | activity against B. subtilis ATCC6633 (B. subtilis ATCC6633) | activity against E. faecalis ATCC29212 (E. faecalis ATCC29212) | further results
CCN(CC)c1ccc(C=O)c(O)c1 [C, 4-(diethylamino)-2-hydroxybenzaldehyde] | >256 | >256 | > 256 | > 256 | >256 | >256 | >256 | Minimum inhibitory concentration (MIC), S. aureus MRSA2 (S. aureus MRSA2; clinically isolated methicillin-resistant S. aureus MRSA2, 16–24 h): >256 µg/mL
CCN(CC)c1ccc(C=NNC(=O)c2ccccc2)c(O)c1 [D1, N′-(4-(diethylamino)-2-hydroxybenzylidene)benzohydrazide] | – | – | > 256 | > 256 | – | – | – | –
CCN(CC)c1ccc(C=NNC(=O)c2ccncc2)c(O)c1 [D2, N′-(4-(diethylamino)-2-hydroxybenzylidene)isonicotinohydrazide] | – | – | > 256 | > 256 | – | – | – | –
CCN(CC)c1ccc(C=NNC(=O)c2ccc(C)cc2)c(O)c1 [D3, N′-(4-(diethylamino)-2-hydroxybenzylidene)-4-methylbenzohydrazide] | – | – | > 256 | > 256 | – | – | – | –
CCN(CC)c1ccc(C=NNC(=O)c2ccccn2)c(O)c1 [D5, N′-(4-(diethylamino)-2-hydroxybenzylidene)picolinohydrazide] | 16 | 8 | – | 8 (≈ 25.6 µM) | 8 | 16 | 8 | lowest concentration at which TNF-α suppression emerges ([3]; LPS-stimulated RAW 264.7): 8 µg/mL; inhibition at 128 µg/mL ([3]; Mus musculus, RAW264.7, read-out: inhibition of TNF-α release): 40%; suppression of biofilm formation (S. aureus MRSA2 biofilm): > 95%; viability at 24 h, 256 μg mL^−1 (Cytotoxicity assay [4]): > 85%; reduction of nitric oxide (NO) synthesis [5]: 53%; inhibition at 128 µg/mL [6]: 39%; fraction unbound at 24 h, 30 μM [7]: 0.134; inhibition at 128 µg/mL [8]: 46%; time to complete eradication of bacteria (S. aureus ATCC 29213 [9]; 8 × MIC): ≤ 10 h; eradication of bacterial colonies (S. aureus ATCC 29213 [9]; S. aureus ATCC 29213, 8 × MIC (64 μg mL^−1), within 10 hours): > 99.9%; leakage of proteins into culture medium (S. aureus ATCC 29213 [10]): dose-dependent efflux; membrane permeabilization (PI uptake) (S. aureus ATCC 29213 [11]): near-complete PI uptake; clearance of mature biofilms [12]: > 95%; viability at 24 h, 256 μg mL^−1 (Cytotoxicity assay [13]): > 85%; increase of MIC after serial passage (S. aureus ATCC 29213 [14]): 16 fold; hemolysis at 256 μg mL^−1 (rabbit red blood cells; 256 μg mL^−1): no significant hemolysis; hemolytic activity against rabbit RBCs (rabbit red blood cells; 2 to 256 μg mL^−1, 4% rabbit RBCs, 37 °C): no hemolytic activity; membrane depolarization (DiOC2(3) red/green fluorescence ratio) (S. aureus ATCC 29213 [15]): significant decrease; leakage of DNA into culture medium (S. aureus ATCC 29213 [16]): dose-dependent efflux; Minimum inhibitory concentration (MIC), E. coli ATCC 25922 (E. coli ATCC 25922): >256 µg/mL
CCN(CC)c1ccc(C=Nc2cc(C)ccc2O)c(O)c1 [D9, 2-((4-(diethylamino)-2-hydroxybenzylidene)amino)-4-methylphenol] | – | – | > 256 | > 256 | – | – | – | –
CCN(CC)c1ccc(C=Nc2cc(C)c(Br)cn2)c(O)c1 [D10, 2-(((5-bromo-4-methylpyridin-2-yl)imino)methyl)-5-(diethylamino)phenol] | – | – | > 256 | > 256 | – | – | – | –
CN[C@H](CC(C)C)C(=O)N[C@H]1C(=O)N[C@@H](CC(N)=O)C(=O)N[C@H]2C(=O)N[C@H]3C(=O)N[C@H](C(=O)N[C@H](C(=O)O)c4cc(O)cc(O)c4-c4cc3ccc4O)[C@H](O)c3ccc(c(Cl)c3)Oc3cc2cc(c3O[C@@H]2O[C@H](CO)[C@@H](O)[C@H](O)[C@H]2O[C@H]2C[C@](C)(N)[C@H](O)[C@H](C)O2)Oc2ccc(cc2Cl)[C@H]1O [Vancomycin] | 1 | 1 | 1 (≈ 0.69 µM) | 2 (≈ 1.38 µM) | 1 | 1 | 2 | –
